A selection: hits, their analogues and other compounds. The true share with any hit is near 1.9%.
IMP-1 inhibitor: IMP-1 metallo-beta-lactamase inhibitors, primary screen, biochemical, epi-absorbance readout, Pseudomonas aeruginosa enzyme | actives 0.45% (n = 290,000) | purified IMP-1, nitrocefin hydrolysis, epi-absorbance fluorescence | inhibition, % at 5.6 µM;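 active = inhibition above the mean plus 3 SD of all compounds in the same screening run, cut at about 4.5% in these data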
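System: purified IMP-1 / Input: IMP-1 dispensed at 0.2 nM / Medium: 50 mM HEPES pH 7.1, 50 µM ZnSO4, 0.05% Brij 35 / Timing: 15 min enzyme–compound preincubation, then 25 min nitrocefin reaction, 25 °C / Technique: plate fluorescence quenching by hydrolysis product, ex 480/em 530 nm / Repeats: singlicate testing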
VIM-2 inhibitor: VIM-2 metallo-beta-lactamase inhibitors, primary screen, biochemical, epi-absorbance readout, Pseudomonas aeruginosa enzyme | inhibition, % at 5.6 µM | AID 1527, 2009 | purified VIM-2, nitrocefin hydrolysis, epi-absorbance fluorescence | actives 0.89% (n = 290,000);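 active = inhibition above the mean of all tested compounds plus 3 SD, cutoff set per screening run, cut at about 7.5% in these data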;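 note: red hydrolysis product quenches plate fluorescence so inhibitors raise well fluorescence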
HCV NS3 hel inh: inhibitors of HCV NS3 helicase, primary screen, biochemical, Cy5 molecular beacon fluorescence; NS3 helicase DNA unwinding; actives 0.56% (n = 290,000); inhibition, % at 10.9 µM; AID 1800, 2009; Hepatitis C virus NS3 helicase;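 active = inhibition above the mean of all tested compounds plus 3 SD, set per campaign, cut at about 35% in these data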
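Control set: DMSO versus 110 µM thioflavine S; Material: NS3 helicase fragment of HCV; Measured by: Cy5 fluorescence at 0 and 60 min, beacon hairpin quenching; Read-out basis: percent inhibition from t60/t0 fluorescence ratio; Times: reaction time 60 min, 25 °C; Repeats: single replicate; Compound dosing: single dose, 10.9 µM nominal final, DMSO 0.8% final.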
FID counter: compounds displacing fluorescent DNA intercalator, primary screen, artefact control for HCV NS3 helicase inhibitor project, biochemical, FID fluorescence. inhibition, % at 7.9 µM. AID 1845, 2009. DNA fluorescent intercalator displacement. actives 0.17% (n = 290,000); in the data active = inhibition above about 37%;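 note: higher means more ethidium bromide displaced from hairpin DNA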
Of the large screens only hits and unclear results are named; the others gave an inactive call; ! = not active in a repeat.

O=C(NCCCN1CCOCC1)c1ccc(CSc2ccc(Cl)cc2)cc1	FID counter 38.0
COC(=O)c1[nH]c2ccccc2c1NC(=O)CN1CCN(c2cccc(OC)c2)C(C)C1 (configuration not stated)	IMP-1 inhibitor 5.8
CC1CCCCN1S(=O)(=O)c1ccc2[nH]c(=O)cc(C(=O)NCCCN3CCCCCC3)c2c1 (configuration not stated)	none
COc1cc2ccccc2cc1C(=O)Nc1sc2c(c1C(N)=O)CCN(C(C)C)C2	IMP-1 inhibitor 7.1
COc1ccc(-c2cc(=O)c3c(OC)c(OC)c(OC)c(OC)c3o2)cc1OC	VIM-2 inhibitor 10.3!
Cc1ccc(CNC(=O)C2CCC(=O)N2Cc2ccc(C)cc2)cc1 (configuration not stated)	none
Cc1cc(C)c(NC(=O)CSc2nnc(SCC(=O)Nc3c(C)cc(C)cc3C)n2N)c(C)c1	IMP-1 inhibitor 7.2
CCN1CCN(c2ccc(NC(=O)c3ccc4c(c3)[nH]c(=O)n4Cc3ccc(F)cc3)cc2)CC1	VIM-2 inhibitor 9.2
Cc1cc(C)c2cc(C(=O)N3CCC(C(=O)c4ccc(F)cc4)CC3)[nH]c2c1	IMP-1 inhibitor 4.5
O=C(COc1cc(O)c2c(=O)cc(-c3ccccc3)oc2c1)c1ccc(F)cc1	none
CCn1c(SCC(=O)O)nc2sc3c(c2c1=O)CCC3	none
CCN1CCc2c(sc(NC(=O)c3ccc(S(=O)(=O)N4CCOCC4)cc3)c2C(N)=O)C1	none
C[C@@H]1CN(c2c(F)c(N)c3c(=O)c(C(=O)O)cn(C4CC4)c3c2F)C[C@H](C)N1	VIM-2 inhibitor 8.4
COc1cc(OC)c2c(C)cc(=O)oc2c1	IMP-1 inhibitor 4.9
CCOC(=O)COc1c(OC)cc(Cl)cc1C1Nc2ccccc2C(=O)N1c1cccc(C)c1 (configuration not stated)	IMP-1 inhibitor 5.6
O=C(N/N=C/c1ccc(Cl)cc1Cl)c1ccc2nc[nH]c2c1	IMP-1 inhibitor 8.8
C#CCOCCOCCOCCNc1nc(N2CCN(C(=O)C(Cc3cc4ccccc4[nH]3)n3cc(C(N)C(C)CC)nn3)CC2)nc(N2CCN(C(=O)C(Cc3cc4ccccc4[nH]3)n3cc(C(N)C(C)CC)nn3)CC2)n1 (configuration not stated)	FID counter 38.4
COc1ccc(/C=C2\C(=O)N(c3nc(-c4ccc(Br)cc4)cs3)N=C2c2ccccc2)cc1	none
COc1ccc(-c2cc(C(=O)Nc3cc(Br)ccc3O)no2)cc1	IMP-1 inhibitor 52.4
CCc1nnc(NC(=O)c2cc(-c3ccccn3)nc3ccccc23)s1	none
CC(Sc1n[nH]c(N)n1)C(=O)Nc1ccc(Cl)cn1 (configuration not stated)	none
Cc1c(OCC(=O)NCc2ccccn2)ccc2c(-c3ccccc3)cc(=O)oc12	none
CCOC(=O)C1=C(CS(=O)(=O)c2ccc(C)cc2)NC(=O)NC1c1cc(OC)c(O)c(OC)c1 (configuration not stated)	none
O=C(CN1C(=O)/C(=C/c2cccc(Cl)c2)SC1=S)NC1C=CS(=O)(=O)C1 (configuration not stated)	none
COc1ccc(/C=C/c2nnc(NC(=O)COc3ccc(C)cc3)s2)cc1	none
COc1cc(-c2cc(=O)c3ccccc3o2)ccc1O	VIM-2 inhibitor 9.5
CCSc1ccc(C(=O)NCC(=O)O)cc1	none
COc1ccc(/C=C2\SC(=S)N(CCC(=O)NC3C=CS(=O)(=O)C3)C2=O)cc1 (configuration not stated)	IMP-1 inhibitor 11.7
CC(C)c1ccc(C(=O)NCCCN2CCOCC2)cc1	none
Cc1ccc(OCc2nnc(SC(C)C(=O)O)n2Cc2ccccc2)cc1 (configuration not stated)	none
[O-]c1n[n+](-c2ccc(Cl)cc2Cl)cc2ccccc12	none
COC(=O)c1ccc(NC(=S)Nc2ccccc2)cc1	none
COc1cc(C(O)c2nc3ccccc3n2C(C)C)cc(OC)c1OC (configuration not stated)	FID counter 53.2
COC(=O)c1cc(C)sc1NC(=O)c1ccco1	VIM-2 inhibitor 8.1
COc1cc([N+](=O)[O-])c2ncsc2c1	none
O=C(O)c1ccccc1NS(=O)(=O)c1cccc(C(F)(F)F)c1	none
COC(=O)c1ccc(Cl)cc1NC(=O)/C=C/c1ccc(C)o1	none
S=c1[nH]nc(CCc2nc3ccccc3[nH]2)n1-c1ccccc1	VIM-2 inhibitor 7.8
CC(C)(C)Cc1nnc(NS(=O)(=O)Cc2ccccc2)s1	VIM-2 inhibitor 9.0
CC(C)C(NS(=O)(=O)c1ccccc1)C(=O)N1CCCC1 (configuration not stated)	none
Cc1cccn2c(=O)c3cc(C(=O)NCCc4ccccc4)c(=N)n(Cc4ccco4)c3nc12	VIM-2 inhibitor 9.1

Screening data: PubChem, The Scripps Research Institute Molecular Screening Center
